This is an account of results in ChEMBL document CHEMBL4359857, “Design, synthesis and biological evaluation of chalcones as reversers of P-glycoprotein-mediated multidrug resistance” (Eur J Med Chem, 2019).

Data set [1] relates to MCF7-DOX. The data set is described as follows: Down regulation of p-gp protein expression in human MCF7/Dox cells at 12.5 uM in presence of doxorubicin by Western blotting analysis. The data set is classed as functional, cell-based. As to conditions: TDE = time-dependent effect. The gist of the method: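 MCF-7/DOX cells exposed to compound (12.5 µM), DOX (8 µM), or the combination for 24 h and 48 h. P-gp protein measured by western blot. MCF-7 parental cells used as reference.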
(In general: In western blotting, separated proteins are transferred to a membrane and probed.)

Data set [2] is described as follows: Cytotoxicity against human H69 cells assessed as growth inhibition after 48 hrs by MTT assay. The data set is classed as cell-based. As to conditions: H69 cells (NCI-H69).
Data set [3] has as its target ATP-dependent translocase ABCB1 (Homo sapiens, UniProt P08183). The data set is described as follows: Reversal of P-gp mediated drug efflux in human MCF7/Dox cells assessed as increase in intracellular doxorubicin accumulation at 12.5 uM after 24 hrs by DAPI based fluorescence microscopic analysis. The data set is classed as cell-based. In short, it runs like this: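 MCF-7/DOX cells exposed to DOX 8 µM with or without compound at 12.5 µM. Nuclei stained with DAPI. Intracellular DOX red fluorescence imaged by fluorescence microscopy.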

Data set [4] can be described thus: Cytotoxicity against human H69AR cells assessed as growth inhibition after 48 hrs by MTT assay. The data set is classed as cell-based. On the technique in general: Tetrazolium assays rely on reduction of a dye to a coloured formazan, in cell work by metabolically active cells.
Data set [5] deals with MCF7-DOX. The data set is described as follows: Cytotoxicity against human MCF7/Dox cells assessed as reduction in cell viability after 48 hrs by MTT assay. The data set is classed as cell-based.
A short description of data set [6]: Toxicity in Balb/c mouse xenografted with human MCF7/Dox cells assessed as effect on body weight at 5 to 15 mg/kg in presence of doxorubicin and measured after 30 days. The data set is classed as organism-based. As to conditions: in vivo, 720 h. In general terms: A xenograft is tissue or cells of one species grown in another, often human tumour cells in immunodeficient mice.

Data set [7] can be described thus: Cytotoxicity against MDCK2 cells expressing BCRP assessed as growth inhibition after 48 hrs by MTT assay. The data set is classed as ADME, cell-based, Canis lupus familiaris. As to conditions: dog, MDCK2 (MDCK-II) cells expressing BCRP.
Data set [8] deals with MCF7-DOX. The data set is described as follows: Antitumour activity against human MCF7/Dox cells xenografted in Balb/c mouse assessed as reduction in tumour volume at 5 to 15 mg/kg and measured after 30 days. The data set is classed as functional, organism-based.
The subject of data set [9] is MCF7. The data set is described as follows: Antimigratory activity against human MCF7 cells after 36 hrs by crystal violet staining based transwell migration assay. The data set is classed as functional, cell-based. The gist of the method: (§1)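 Transwell migration assay with MCF-7 or MCF-7/DOX cells treated 36 h. Migrated cells quantified against untreated control cells. Means ± SD, n = 3.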

A short description of data set [10]: Cytotoxicity against human MCF7/Dox cells assessed as cell survival at 12.5 uM after 48 hrs by MTT assay relative to control. The settings on record: read-out: Survival. The data set is classed as cell-based.
For data set [11], the system named is MCF7-DOX. The data set is described as follows: Antitumour activity against human MCF7/Dox cells xenografted in Balb/c mouse assessed as tumour growth inhibition at 5 to 15 mg/kg in presence of doxorubicin and measured after 30 days. The data set is classed as functional, organism-based.
In data set [12] the test system is MCF7-DOX. The data set is described as follows: Antimigratory activity against human MCF7/Dox cells after 36 hrs by crystal violet staining based transwell migration assay. The data set is classed as functional, cell-based. In short, it runs like this:
as §1

Data set [13] in a line: Cytotoxicity against human MCF7 cells assessed as growth inhibition after 48 hrs by MTT assay. The data set is classed as cell-based.
Data set [14] relates to MCF7-DOX. The data set is described as follows: Antitumour activity against human MCF7/Dox cells xenografted in Balb/c mouse assessed as reduction in tumour weight at 5 to 15 mg/kg and measured after 30 days. The data set is classed as functional, organism-based.
In data set [15] the test system is MCF7-DOX. The data set is described as follows: Antimigratory activity against human MCF7/Dox cells after 24 hrs by wound healing assay. The data set is classed as functional, cell-based. The gist of the method:
(§2)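 Wound-healing assay on confluent monolayers of MCF-7 or MCF-7/DOX cells. Cells treated 24 h, then wound width imaged and migration quantified against untreated control cells. Means ± SD, n = 3.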

Data set [16] is described as follows: Toxicity in Balb/c mouse xenografted with human MCF7/Dox cells assessed as body weight at 5 to 15 mg/kg administered for 30 days and measured for every 2 days. The data set is classed as organism-based. The settings on record: in vivo.
For data set [17], the target named is Multidrug resistance-associated protein 1 (Homo sapiens, UniProt P33527). The data set is described as follows: Reversal of MRP-1 (unknown origin)-mediated multidrug resistance expressed in human H69AR cells assessed as potentiation of doxorubicin-induced cytotoxicity at 25 uM after 48 hrs by MTT assay. The data set is classed as cell-based. In short, it runs like this: (§3)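 Transporter selectivity screen by MTT in H69AR (MRP1-overexpressing) with doxorubicin, and in MDCK II BCRP with mitoxantrone. Compound tested at 12.5 and 25 µM alongside the cytostatic. Reversal read as decreased viability versus cytostatic alone.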

Data set [18] can be described thus: Cytotoxicity against human MCF7/Dox cells assessed as growth inhibition after 48 hrs by MTT assay. The data set is classed as cell-based.
For data set [19], the system named is MCF7-DOX. The data set is described as follows: Down regulation of p-gp mRNA expression in human MCF7/Dox cells at 12.5 uM in presence of doxorubicin after 48 hrs by RT-PCR analysis. The data set is classed as functional, cell-based. In short, it runs like this: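 MCF-7/DOX cells exposed for 48 h to compound (12.5 µM), DOX (8 µM), or both. P-gp mRNA measured by RT-PCR versus control and DOX-alone groups.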

The target of data set [20] is T1, Broad substrate specificity ATP-binding cassette transporter ABCG2 (Homo sapiens, UniProt Q9UNQ0).
T1 sequence (Q9UNQ0 whole entry): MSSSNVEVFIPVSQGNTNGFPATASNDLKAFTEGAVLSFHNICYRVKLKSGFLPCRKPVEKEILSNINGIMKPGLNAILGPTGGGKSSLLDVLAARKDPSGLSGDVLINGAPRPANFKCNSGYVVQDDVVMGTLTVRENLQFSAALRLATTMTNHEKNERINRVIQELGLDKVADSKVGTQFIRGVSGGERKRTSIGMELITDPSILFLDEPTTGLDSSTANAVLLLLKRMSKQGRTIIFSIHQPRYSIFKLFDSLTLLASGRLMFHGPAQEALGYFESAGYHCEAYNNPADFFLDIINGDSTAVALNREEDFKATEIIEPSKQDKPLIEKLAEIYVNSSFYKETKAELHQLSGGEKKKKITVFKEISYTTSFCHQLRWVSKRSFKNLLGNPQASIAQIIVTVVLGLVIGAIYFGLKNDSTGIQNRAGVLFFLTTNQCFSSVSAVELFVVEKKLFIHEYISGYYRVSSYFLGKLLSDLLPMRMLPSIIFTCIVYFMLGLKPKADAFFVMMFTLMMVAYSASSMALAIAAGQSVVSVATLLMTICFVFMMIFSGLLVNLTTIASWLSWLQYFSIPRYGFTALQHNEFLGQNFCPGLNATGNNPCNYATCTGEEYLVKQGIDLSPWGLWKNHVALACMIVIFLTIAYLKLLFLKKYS
The data set is described as follows: Reversal of ABCG2 (unknown origin)-mediated multidrug resistance expressed in MDCK2 cells assessed as potentiation of mitoxantrone-induced cytotoxicity at 25 uM after 48 hrs by MTT assay. The data set is classed as cell-based. The gist of the method: as §3

Data set [21] in a line: Cytotoxicity against MDCK2 cells assessed as growth inhibition after 48 hrs by MTT assay. The data set is classed as cell-based, Canis lupus familiaris. As to conditions: dog, MDCK2 (MDCK-II) cells.
In data set [22] the test system is MCF7. The data set is described as follows: Antimigratory activity against human MCF7 cells after 24 hrs by wound healing assay. The data set is classed as functional, cell-based. The gist of the method:
as §2

Activity calls are given as the source filed them. The rule behind the calls is not given here. Bounds are passed on as bounds.

Chain of Multidrug resistance-associated protein 1 (P33527 whole entry): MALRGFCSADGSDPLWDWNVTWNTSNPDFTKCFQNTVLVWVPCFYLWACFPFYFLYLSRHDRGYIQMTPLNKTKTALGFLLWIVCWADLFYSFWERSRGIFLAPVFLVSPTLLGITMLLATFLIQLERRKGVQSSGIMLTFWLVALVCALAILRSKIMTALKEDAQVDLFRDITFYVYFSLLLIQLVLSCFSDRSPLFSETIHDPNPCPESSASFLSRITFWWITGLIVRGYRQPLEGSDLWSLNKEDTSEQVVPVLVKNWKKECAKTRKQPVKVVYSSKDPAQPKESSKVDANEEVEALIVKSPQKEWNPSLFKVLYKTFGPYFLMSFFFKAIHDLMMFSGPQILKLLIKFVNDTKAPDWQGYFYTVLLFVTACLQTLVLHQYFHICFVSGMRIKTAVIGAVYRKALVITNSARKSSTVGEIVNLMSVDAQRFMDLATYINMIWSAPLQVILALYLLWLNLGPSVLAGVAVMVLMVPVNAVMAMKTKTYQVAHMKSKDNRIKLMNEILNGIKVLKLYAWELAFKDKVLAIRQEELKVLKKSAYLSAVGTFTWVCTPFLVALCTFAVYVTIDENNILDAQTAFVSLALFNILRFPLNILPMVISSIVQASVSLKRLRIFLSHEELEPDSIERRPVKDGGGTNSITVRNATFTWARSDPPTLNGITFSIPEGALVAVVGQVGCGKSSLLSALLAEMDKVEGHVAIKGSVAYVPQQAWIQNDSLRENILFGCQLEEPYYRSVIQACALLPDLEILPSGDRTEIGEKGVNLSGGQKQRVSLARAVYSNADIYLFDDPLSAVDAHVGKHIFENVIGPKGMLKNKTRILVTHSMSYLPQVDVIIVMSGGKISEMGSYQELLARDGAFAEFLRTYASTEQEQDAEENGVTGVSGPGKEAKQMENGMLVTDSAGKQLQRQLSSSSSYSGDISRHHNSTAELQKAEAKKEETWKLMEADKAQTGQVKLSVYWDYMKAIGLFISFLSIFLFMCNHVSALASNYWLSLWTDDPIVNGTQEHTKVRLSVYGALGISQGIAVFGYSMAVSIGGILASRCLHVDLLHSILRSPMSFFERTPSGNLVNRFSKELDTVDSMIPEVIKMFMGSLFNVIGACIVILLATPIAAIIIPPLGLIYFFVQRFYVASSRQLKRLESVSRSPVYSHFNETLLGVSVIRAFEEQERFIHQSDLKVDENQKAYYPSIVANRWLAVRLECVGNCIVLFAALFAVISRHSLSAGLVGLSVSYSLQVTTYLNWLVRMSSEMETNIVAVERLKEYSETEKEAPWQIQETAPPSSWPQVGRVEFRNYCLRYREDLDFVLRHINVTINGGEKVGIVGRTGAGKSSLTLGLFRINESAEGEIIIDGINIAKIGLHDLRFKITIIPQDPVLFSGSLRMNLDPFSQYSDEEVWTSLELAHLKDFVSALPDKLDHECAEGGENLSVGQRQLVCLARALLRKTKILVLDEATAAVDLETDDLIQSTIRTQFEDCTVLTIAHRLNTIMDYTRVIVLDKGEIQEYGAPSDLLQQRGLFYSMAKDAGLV
Chain of ATP-dependent translocase ABCB1 (P08183 whole entry): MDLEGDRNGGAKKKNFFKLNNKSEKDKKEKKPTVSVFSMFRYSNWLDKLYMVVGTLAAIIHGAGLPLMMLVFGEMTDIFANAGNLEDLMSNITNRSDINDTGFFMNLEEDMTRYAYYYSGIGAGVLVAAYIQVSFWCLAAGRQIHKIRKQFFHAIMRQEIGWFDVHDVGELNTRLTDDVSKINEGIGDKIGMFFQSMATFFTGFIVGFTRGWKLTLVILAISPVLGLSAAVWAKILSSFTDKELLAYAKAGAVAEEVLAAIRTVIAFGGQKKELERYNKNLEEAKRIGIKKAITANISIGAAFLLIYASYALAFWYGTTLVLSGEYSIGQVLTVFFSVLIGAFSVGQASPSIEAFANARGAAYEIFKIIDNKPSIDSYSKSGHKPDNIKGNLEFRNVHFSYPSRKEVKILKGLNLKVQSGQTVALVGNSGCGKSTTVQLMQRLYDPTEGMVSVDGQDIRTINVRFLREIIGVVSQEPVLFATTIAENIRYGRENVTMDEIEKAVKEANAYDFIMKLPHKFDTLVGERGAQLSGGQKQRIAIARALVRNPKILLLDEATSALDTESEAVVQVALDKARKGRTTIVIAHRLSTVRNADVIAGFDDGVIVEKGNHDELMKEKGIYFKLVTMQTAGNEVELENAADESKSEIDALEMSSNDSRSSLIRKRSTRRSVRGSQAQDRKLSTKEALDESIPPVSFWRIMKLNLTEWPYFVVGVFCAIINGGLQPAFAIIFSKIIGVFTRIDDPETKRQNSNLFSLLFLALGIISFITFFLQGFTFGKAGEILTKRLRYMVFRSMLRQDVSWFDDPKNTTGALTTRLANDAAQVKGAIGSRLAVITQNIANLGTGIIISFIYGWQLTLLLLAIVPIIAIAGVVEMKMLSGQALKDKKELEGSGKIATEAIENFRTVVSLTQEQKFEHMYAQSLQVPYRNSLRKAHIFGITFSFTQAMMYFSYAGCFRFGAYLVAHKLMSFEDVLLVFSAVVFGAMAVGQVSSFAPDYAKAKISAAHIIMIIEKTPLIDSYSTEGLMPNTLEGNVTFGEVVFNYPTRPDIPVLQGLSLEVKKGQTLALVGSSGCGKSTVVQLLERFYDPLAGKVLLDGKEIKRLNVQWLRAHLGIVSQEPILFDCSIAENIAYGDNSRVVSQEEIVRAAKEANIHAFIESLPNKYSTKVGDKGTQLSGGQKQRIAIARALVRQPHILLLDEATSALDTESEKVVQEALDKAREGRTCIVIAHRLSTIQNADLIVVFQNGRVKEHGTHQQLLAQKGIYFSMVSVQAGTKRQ

For orientation: GI50 means the concentration at which growth is held to half of that of the control. Broadly, the IC50 is the concentration at which inhibition is half-maximal. `COc1cc(OC)c(C(=O)/C=C/c2cccc(N3CCNCC3)c2)c(O)c1CC=C(C)C`: the inhibition entry with MCF7-DOX [1] was “Tde”. Also, the GI50 at 48 h in data set [2] is over 100 µM; in data set [4], 91.7 µM; in data set [7], over 100 µM; in data set [13] it was over 100 µM; in data set [18], over 100 µM; in data set [21], over 100 µM. Besides, the “inhibition (INH)” value is listed as “Active” in [3], “Not Active” in data set [17] and “Not Active” in data set [20]. Besides, the IC50 with MCF7-DOX [5] is 99.9 µM. Besides, the Activity result in data set [6] and in data set [16] was “Non-Toxic” in each case. In addition, the inhibition result with MCF7-DOX [8] and in the data set on MCF7-DOX [14] was “inactive” each time. Further, the inhibition entry with MCF7 [9], in the data set with MCF7-DOX [12], in the data set with MCF7-DOX [15], in the data set on MCF7-DOX [19] and with MCF7 [22] was “Active” each time. Moreover, in [10], the viability at 48 h, 12.5 µM is over 99%. For the same molecule, the TGI result in the data set with MCF7-DOX [11] was “Active”.
